For orientation: CC50 means the concentration that lowers cell viability or growth by half. As usually defined, the IC50 is the concentration that gives 50% inhibition. As usually defined, the EC50 is the midpoint of the concentration-response curve. As usually defined, the half-life is the time in which the quantity being followed falls by half. Low readings indicate rapid decline, high ones slow decline.

SMILES strings stand for the structures.

In one data set the test system is CEM-SS. Description: Cytotoxic concentration against mock infected in CEM-SS cells. Type of data set: functional. To be noted: Homo sapiens. The gist of the method: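 Mock-infected CEM-SS cells, tested alongside the HIV-1 RF cytoprotection (MTS) assay. Data come from triplicate tests.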
For data set [1], the target named is Human immunodeficiency virus type 1 reverse transcriptase (Human immunodeficiency virus 1, UniProt Q72547). Description: Inhibition of recombinant HIV-1 reverse transcriptase activity.
Data set [2] concerns Human immunodeficiency virus 1. Description: In vitro anti-HIV activity against HIV-1RF infected in CEM-SS cells using MTS cytoprotection assay. To be noted: Human immunodeficiency virus 1, CEM-SS. Type of data set: functional, organism-based. On the technique in general: Tetrazolium dyes change colour on reduction, which living cells bring about.
The test system of data set [3] is Human immunodeficiency virus 1. Nature of the data set: In vitro anti-HIV activity against HIV-1 IIIB infected in MT-4 cells using MTT assay. Type of data set: functional, organism-based. To be noted: Human immunodeficiency virus 1, MT4. The gist of the method:
(§1)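 MT-4 cells infected with HIV-1 strain IIIB or HIV-2 strain ROD. Protection from viral cytopathicity was read by MTT. Triplicate tests.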

Data set [4] is described as follows: In vitro hydrolytic stability in rat plasma, expressed as t1/2. Type of data set: ADME, cell-free. The gist of the method:
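1,1-Diphenylethylene (2.1–5.1 mg) or benzophenone (2.1 mg) served as internal standard. Hydrolysis of the methyl ester was followed, and t1/2 is given in min ± SD from triplicate tests.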

The test system of a further data set is MT4. Description: Cytotoxic concentration against mock infected in MT-4 cells. In kind it is functional. To be noted: Homo sapiens. Put shortly: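 Uninfected (mock-infected) MT-4 cells, run alongside the MTT antiviral assay. Triplicate tests.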
Data set [5] deals with Human immunodeficiency virus 2. Description: In vitro anti-HIV activity against HIV-2ROD infected in MT-4 cells using MTT assay. The conditions noted are these: Human immunodeficiency virus 2, MT4. Type of data set: functional, organism-based. The gist of the method:
as §1

Data set [6] is described as follows: In vitro hydrolytic stability in rat plasma, expressed as t1/2; Not hydrolyzed. In kind it is ADME, cell-free. The gist of the method: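 Compounds (4.3–9.3 mg) were incubated in rat plasma in vitro. 1,1-Diphenylethylene (2.1–5.1 mg) or benzophenone (2.1 mg) served as internal standard. Hydrolysis of the methyl ester was followed, and t1/2 is given in min ± SD from triplicate tests.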

On to `COC(=O)CCC/C=C(/c1ccc(OC)c(OC)c1)c1cc(C)c(OC)c(C(=O)OC)c1`, for which the CC50 in the data set on CEM-SS was determined as 1.14 µM. Moreover, the IC50 in data set [1] was 0.074 µM. In data set [2], a half-maximal response (EC50) required 0.21 µM.

On to `COC(=O)c1cc(C(=CCCN2CCOC2=O)c2cc(Br)c(OC)c(C(=O)OC)c2)cc(Br)c1OC`, for which the EC50 in data set [2] came to 0.02 µM.

`COC(=O)CCC/C=C(/c1cc(Cl)c(OC)c(C(=O)OC)c1)c1cc(Cl)ccc1OC`: the CC50 with CEM-SS was found to be 9.3 µM; in the data set with MT4, 5.41 µM. Also, the EC50 in data set [3] was more than 5.41 µM; in data set [2], more than 100 µM; in data set [5], more than 5.41 µM. In data set [4], this compound had a half-life of 46.2 s. Besides, the IC50 in data set [1] was more than 100 µM.

As to `COC(=O)CCC/C=C(/c1cc(C)c(OC)c(C(=O)OC)c1)c1cc(Cl)ccc1OC`, the CC50 in the data set on CEM-SS was determined as 15.5 µM; with MT4 it was 13.8 µM. Moreover, the EC50 in data set [3] was more than 13.8 µM; in data set [2], more than 100 µM; in data set [5] it was more than 13.8 µM. Also, the half-life in data set [4] was 58.8 s. In addition, the IC50 in data set [1] is more than 100 µM.

`COC(=O)CCC/C=C(/c1cc(F)cc(C(F)(F)F)c1)c1cc(C)c(OC)c(C(=O)OC)c1`: the CC50 with CEM-SS stood at 12 µM; in the data set on MT4, 113 µM. The EC50 in data set [3] turned out to be 2.54 µM; in data set [2] it was 7.3 µM; in data set [5], 10.6 µM. For the same compound, the half-life in data set [4] worked out at 261 s. Moreover, in data set [1], the IC50 amounted to 55.3 µM.

Consider `COC(=O)CCC/C=C(\c1cccc(C#N)c1)c1cc(Cl)ccc1OC`, for which the CC50 in the data set with CEM-SS was 16.3 µM; in the data set on MT4 it was not below 45.2 µM. Further, the EC50 in data set [3] was 9.11 µM; in data set [2], 7 µM; in data set [5] it was more than 67.6 µM. Also, in data set [4], the half-life was 25.2 s. In data set [1], the IC50 turned out to be 7.58 µM.

In the case of `COC(=O)CCC/C=C(\c1cc(C)c(OC)c(C(=O)OC)c1)c1cc(Cl)ccc1OC`, the CC50 in the data set with CEM-SS was found to be 8.3 µM; in the data set on MT4, 18.8 µM. Moreover, the EC50 in data set [3] is more than 18.8 µM; in data set [2], more than 100 µM; in data set [5] it was more than 14.5 µM. Also, the half-life in data set [4] was determined as 28.2 s. For the same compound, in data set [1], the IC50 was more than 100 µM.

For the compound `COC(=O)CCC/C=C(\c1cc(F)cc(C(F)(F)F)c1)c1cc(Cl)c(OC)c(C(=O)OC)c1`, in the data set on CEM-SS, the CC50 is 16.1 µM. Moreover, the IC50 in data set [1] was more than 100 µM. In addition, the half-maximal effective concentration (EC50) in data set [2] was more than 100 µM.

Turning to `COc1ccc(/C(=C\CCN2CCOC2=O)c2cc(F)cc(C(F)(F)F)c2)cc1OC`, the CC50 stood at 14.5 µM in the data set with CEM-SS and 18.5 µM with MT4. The values for the EC50 in data set [3], in data set [2] and in data set [5] were more than 18.5 µM, more than 100 µM and more than 13.4 µM, respectively. Besides, in data set [6], the T1/2 entry was “Not hydrolyzed”. Besides, in data set [1], the IC50 stood at 97.8 µM.

In turn, `COc1ccc(/C(=C\CCN2CCOC2=O)c2cc(F)ccc2C(F)(F)F)cc1OC` came in with a CC50 in the data set on CEM-SS of 26.7 µM. The T1/2 result in data set [6] is “Not hydrolyzed”. Further, in data set [1], the IC50 was more than 100 µM. Further, the EC50 in data set [2] was more than 100 µM.

`COC(=O)CCC/C=C(/c1cc(C)c2on(C)c(=O)c2c1)c1cc(Cl)ccc1OC`: the figures for the CC50 in the data set with CEM-SS and with MT4 were 13 µM and more than 28.8 µM, respectively. The results for the concentration for a half-maximal effect (EC50) in data set [3], in data set [2] and in data set [5] were more than 28.8 µM, more than 100 µM and more than 28.8 µM, respectively. In addition, the half-life in data set [4] worked out at 28.8 s. The IC50 in data set [1] is 8.2 µM.

With `COC(=O)CCC/C=C(\c1cc(F)cc(C(F)(F)F)c1)c1cc(C)c2on(C)c(=O)c2c1`, the CC50 is 16.8 µM in the data set with CEM-SS and 39.8 µM in the data set with MT4. Moreover, the results for the EC50 in data set [3], in data set [2] and in data set [5] were more than 35.7 µM, more than 100 µM and more than 43.2 µM, respectively. Also, the half-life in data set [4] stood at 52.2 s. For the same compound, in data set [1], the 50% inhibitory concentration (IC50) is more than 100 µM.

With `COC(=O)CCC/C=C(\c1cccc(C#N)c1)c1cc(C)c(OC)c(C(=O)OC)c1`, the CC50 in the data set with CEM-SS was 23.3 µM; with MT4, 153 µM. The results for the EC50 in data set [3], in data set [2] and in data set [5] were 12.8 µM, more than 100 µM and more than 169 µM, respectively. Besides, the half-life in data set [4] was 42.6 s. Further, the IC50 in data set [1] worked out at 0.84 µM.

For `COC(=O)CCC/C=C(\c1cccc(C#N)c1)c1cc(C)c2onc(OC)c2c1`, the CC50 in the data set with CEM-SS is 0.8 µM; in the data set with MT4 it was 4.69 µM. In addition, the EC50 was more than 2.05 µM in data set [3], more than 100 µM in data set [2] and more than 5.63 µM in data set [5]. Also, the half-life in data set [4] is 87.6 s. In addition, in data set [1], the IC50 was found to be 5.7 µM.

On to `COC(=O)c1cc(/C(=C\CCN2CCOC2=O)c2cc(F)cc(C(F)(F)F)c2)cc(C)c1OC`, for which the CC50 in the data set on CEM-SS came out at 15 µM; with MT4, 24.7 µM. Also, the concentration for a half-maximal effect (EC50) in data set [3] is 9.6 µM; in data set [2], 8.3 µM; in data set [5], more than 22.6 µM. Moreover, the half-life in data set [4] stood at 563 s. Further, the IC50 in data set [1] came out at 15.7 µM.

For `COC(=O)CCC/C=C(\c1cccc(C#N)c1)c1cc(Cl)c(OC)c(C(=O)OC)c1`, the CC50 in the data set on CEM-SS turned out to be 20.2 µM; with MT4, 213 µM. Further, the EC50 in data set [3] worked out at 8.55 µM; in data set [2], 7.1 µM. Moreover, the half-life in data set [4] came to 26.4 s. Besides, in data set [1], the half-inhibitory concentration (IC50) is 0.75 µM.

On to `COC(=O)c1cc(/C(=C\CCN2CCOC2=O)c2ccc(OC)c(OC)c2)cc(C)c1OC`, for which the results for the CC50 in the data set with CEM-SS and in the data set with MT4 were 0.49 µM and 1.05 µM, respectively. Also, the EC50 in data set [3] is more than 1.05 µM; in data set [2], more than 100 µM; in data set [5] it was more than 1.05 µM. Also, in data set [4], the half-life came out at 346 s. Moreover, the IC50 in data set [1] is 1 µM.

Take `COC(=O)c1cc(C(=CCCN2CCOC2=O)c2ccc(OC)c(OC)c2)cc(C)c1OC`: the CC50 in the data set with CEM-SS turned out to be 4.79 µM; with MT4, 82.5 µM. Moreover, the EC50 is more than 33.8 µM in data set [3], more than 100 µM in data set [2] and more than 35.4 µM in data set [5]. In data set [4], this compound came in with a half-life of 47.4 s. In addition, in data set [1], the concentration for half-maximal inhibition (IC50) is more than 100 µM.

For `COC(=O)CCC/C=C(\c1cc(F)cc(C(F)(F)F)c1)c1cc(C)c2onc(OC)c2c1`, the IC50 in data set [1] came to 0.9 µM.

`COC(=O)CCC/C=C(\c1cc(F)cc(C(F)(F)F)c1)c1cc(C)c(OC)c(C(=O)OC)c1`: the results for the CC50 with CEM-SS and with MT4 were more than 5 µM and 5.7 µM, respectively. Also, the EC50 in data set [3] is more than 5.51 µM; in data set [2], more than 5 µM; in data set [5], more than 5.89 µM. The IC50 in data set [1] is more than 100 µM.

(Values after ChEMBL document CHEMBL1140415, “Synthesis, anti-HIV activity, and metabolic stability of new alkenyldiarylmethane HIV-1 non-nucleoside reverse transcriptase inhibitors” (J Med Chem, 2005).)
